Common to all, as to assay type: functional
Holding throughout (set-up): scale not given: the % may be the effect or the level left

In experiment [1] the test system is BV-2. As to the kind of experiment: Inhibition of LPS-induced NO production in mouse BV2 microglia cells assessed as nitrite levels at 100 uM relative to untreated control. The method in brief:
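BV-2 microglia seeded 2 × 10^5 cells/well in 24-well plates. After 24 h, fresh medium with LPS ([…]) and compound in DMSO added at the same time. After 24 h, nitrite in the medium measured by Griess reaction (sulfanilamide, naphthylethylenediamine, H3PO4) with absorbance at 540 nm. Given as % of LPS-activated cells.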

In experiment [2] the test system is BV-2. Nature of the experiment: Inhibition of LPS-induced tetrahydrobiopterin production in mouse BV2 microglia cells assessed as tetrahydrobiopterin levels at 10 uM relative to untreated control. The method in brief:
(§1)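 BV-2 cells in 24-well plates (2 × 10^5/well) stimulated with LPS ([…]) in fresh medium together with compound in DMSO for 24 h. Medium was treated with phosphoric acid and acidic iodine (I2/KI in trichloroacetic acid) for 1 h in the dark. Oxidation stopped with ascorbic acid, then centrifuged and diluted. BH4 given as % of LPS-activated cells.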

Experiment [3] concerns BV-2. Nature of the experiment: Inhibition of LPS-induced tetrahydrobiopterin production in mouse BV2 microglia cells assessed as tetrahydrobiopterin levels at 100 uM relative to untreated control. The method in brief: as §1
Experiment [4] deals with BV-2. As to the kind of experiment: Inhibition of LPS-induced tetrahydrobiopterin production in mouse BV2 microglia cells assessed as tetrahydrobiopterin levels at 60 uM relative to untreated control. The method in brief:
as §1

Experiment [5] concerns BV-2. Nature of the experiment: Inhibition of LPS-induced tetrahydrobiopterin production in mouse BV2 microglia cells assessed as tetrahydrobiopterin levels at 30 uM relative to untreated control. The procedure, abridged:
as §1

For experiment [6], the system named is BV-2. Nature of the experiment: Inhibition of LPS-induced tetrahydrobiopterin production in mouse BV2 microglia cells assessed as tetrahydrobiopterin levels at 50 uM relative to untreated control. The method in brief: as §1

Take `CCCCN1CCc2cc(OC)c(O)cc2C1`: the Activity in experiment [1] came to 111%. Take `COc1cc2c(cc1O)C(C)N(C(C)=O)CC2` (stereo not given): the Activity worked out at 99% in experiment [2]; 52% in experiment [3]; 40% in experiment [1]; 59% in experiment [4]; 59% in experiment [5].

Regarding `COc1cc2c(cc1O)C(C(C)C)N(C(C)=O)CC2` (stereo not given), the Activity in experiment [1] is 39%. For the compound `CCC(=O)N1CCc2cc(OC)c(O)cc2C1`, the Activity came out at 86% in experiment [2], 51% in experiment [3], 36% in experiment [1] and 72% in experiment [4]. Regarding `COc1cc2c(cc1O)C(c1ccccc1)N(C(C)=O)CC2` (stereo not given), in experiment [1], the Activity was 51%. On the same count and under the same terms, next, `CCCN1CCc2cc(OC)c(O)cc2C1`: 82%; `CCCC(=O)N1CCc2cc(OC)c(O)cc2C1`: 74%. On the same count and under the same terms, next, `COc1cc2c(cc1O)C(CC(C)C)N(C(C)=O)CC2` (stereo not given): 113%; `COc1cc2c(cc1O)C(Cc1ccccc1)N(C(C)=O)CC2` (stereo not given): 96%; `COc1cc2c(cc1O)C(C1CCC1)N(C(C)=O)CC2` (stereo not given): 69%. Still for that read-out and setting: next, `CCCC1c2cc(O)c(OC)cc2CCN1C(C)=O` (stereo not given): 84%; `COc1cc2c(cc1O)CN(C(=O)C(C)C)CC2`: 82%. Take `COc1cc2c(cc1O)CN(C(=O)CC(C)C)CC2`: the Activity in experiment [1] is on record as 90%. Still for that read-out and setting: next, `CCC1c2cc(O)c(OC)cc2CCN1C(C)=O` (stereo not given): 50%. For `COc1cc2c(cc1O)CN(C(C)=O)CC2`, the results for the Activity in experiment [3], in experiment [6] and in experiment [1] were 55%, 79% and 46%, respectively. For `COc1cc2c(cc1O)CN(CC1CCCCC1)CC2`, in experiment [1], the Activity worked out at 63%. Same read-out and setting: next, `COc1cc2c(cc1O)C(C1CC1)N(C(C)=O)CC2` (stereo not given): 60%. As for `COc1cc2c(cc1O)CN(C(=O)C1CCCCC1)CC2`, the Activity in experiment [3] was determined as 63%; in experiment [1], 64%; in experiment [4], 71%; in experiment [5], 95%.

These data come from ChEMBL document CHEMBL1156698, “Syntheses of tetrahydroisoquinoline derivatives that inhibit NO production in activated BV-2 microglial cells” (Eur J Med Chem, 2008).
